# A selection: hits, their analogues and other compounds. The true share with any hit is near 5.1%.
# ERb coact inh: ER-beta (human) coactivator binding inhibition; Q92731; TR-FRET ER-beta LBD / SRC1-Cy5 peptide binding; receptor agonist-loaded with 1 µM estradiol; inhibition, % at 25.6 µM; actives 1.3% (n = 86,000); AID 633;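 active = compounds whose percent inhibition of the receptor-coactivator binding signal exceeds about 50% in the single-dose screen, limit read from the data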;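 also: 0% = receptor plus peptide wells without compound and 100% = peptide-only wells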
# ERa coact inh: blocks coactivator binding to human estrogen receptor alpha; actives 1.7% (n = 86,000); inhibition, % at 25.6 µM; P03372; TR-FRET ER-alpha LBD / SRC-1 peptide, estradiol-bound; in the data active = inhibition above about 50%;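 also: 0% = receptor plus peptide control and 100% = peptide only without receptor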
# ERa SRC1 pot: enhances coactivator binding to human estrogen receptor alpha. AID 639. P03372. actives 1.3% (n = 86,000). coactivator binding (% of control), % at 25.6 µM. TR-FRET ERalpha-LBD/SRC-Cy5 coactivator binding, 2 h; 100 = basal binding, no effect; in the data active = activity above about 200%;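 also: binding measured in presence of low estradiol as agonist stimulus; 0% = peptide alone without receptor and 100% = receptor with peptide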
# BAP1 block: inhibitors of human BAP1 deubiquitinase; actives 0.48% (n = 72,000); calls only at 20 µM; recombinant BAP1, Ub-AMC hydrolysis fluorescence kinetic; active compounds read low; Q92560;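 active = activity remaining at or below 50% of control, provided the compound also passes the data quality filters; inactive = the rest, including low values that fail the filters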;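 also: 100% = DMSO wells rate and 0% = substrate alone blank rate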
# SF-1 act: SF-1 (human) activation; Q13285; CHO-K1 Gal4-SF-1 LBD luciferase reporter; % increase over DMSO SF-1-specific signal; activation, % at 10 µM; actives 1.9% (n = 65,000);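 active = activation above the mean activation of all tested compounds plus 3 SD, cut at about 50% in these data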
#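 Assay system: CHO-K1 cells co-transfected with Gal4 DBD–human SF-1 LBD, 5xGal4 luciferase reporter; doses: 10 µM only; incubation: 20 h compound exposure at 37 °C after 1 h cell settling; signal: luciferase light emission; evaluation: percent activation versus DMSO; repeats: one test per compound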
# RORA act: activates the human nuclear receptor RORA; P35398; actives 1.5% (n = 65,000); activation, % at 10 µM; CHO-K1 Gal4-RORA LBD luciferase reporter, luminescence; percent increase over mock-subtracted basal signal;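 active = activation above the mean of all tested compounds plus 3 SD, cut at about 49% in these data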;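 also: 0% = DMSO-treated RORA cells and 100% = added signal equal to DMSO minus mock-transfected cells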
# BAP1 inh conf: BAP1 (human) enzyme inhibition, confirmed | shares compounds with BAP1 block | purified BAP1, Ub-ethyl ester hydrolysis, HPLC; active compounds read low | % of control activity, % at 20 µM | actives 8% (n = 310) | AID 753;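 active = percent of control activity at or below 60%; inconclusive = HPLC trace unusable from injection failure or solvent front hiding peaks; inactive = the rest, plus ubiquitin peak ratio over a set limit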
# * = called active by the depositor; i = inactive; u = inconclusive; x = not tested or not shown; + = active, no number; [ ] = remark or other dose.
SMILES,ERb coact inh,ERa coact inh,ERa SRC1 pot,BAP1 block,SF-1 act,RORA act,BAP1 inh conf
CCOc1ccc(NC(=NS(=O)(=O)c2ccc(Cl)cc2)c2ccccc2)cc1,x,x,x,i,x,x,x
CSc1nnc2c3cc(C)ccc3n(Cc3ccccc3)c2n1,54*[fluorescence artefact?],68*[fluorescence artefact?],105,+,-18,-7,77
CCOc1cc(S(=O)(=O)N2CCC(Cc3ccccc3)CC2)c(OCC)cc1-n1cnnn1,7,4,95,+,-16,8,89
CN1C(=O)N(c2cccc3ccccc23)C(C)(O)CC1(C)C (configuration not stated),x,x,x,i,x,x,x
N#Cc1c(NC(=O)COC(=O)C2CC3C=CC2C3)oc(-c2ccccc2)c1-c1ccccc1 (configuration not stated),2,-2,120,+,-10,-13,42*
Cc1nc2n(n1)C(c1ccccc1)C1=C(CC(c3ccco3)CC1=O)N2 (configuration not stated),0,-1,129,+,2,-12,116
O=S(=O)(c1ccc(-c2nnc(SCc3nnc(-c4ccccc4)o3)o2)cc1)N1CCCC1,x,x,x,+,-7,-3,109
Clc1ccc(OCc2nn3c(-c4ccco4)nnc3s2)c(Cl)c1,50,66*[fluorescence artefact?],173,+,-10,-6,106
CCOC(=O)c1ccc(NC(=O)CSc2nc(C)cc(=O)[nH]2)cc1,84*[fluorescence artefact?],90*,24,+,5,-14,u
O=C(Oc1ccc2ccc(=O)oc2c1)c1cccc([N+](=O)[O-])c1,x,x,x,i,x,x,x
Cc1cccc(C)c1NC(=O)Cn1nnc(-c2ccc(N3CCOCC3)cc2)n1,11,28,126,+,-20,-8,114
CCOc1cccc(=O)c2c(C)n(C)c(C)c12,12,8,78,i,7,-10,x
CCOC(=O)c1sc(=NC(=O)c2ccc(OC)c(OC)c2)n(C)c1C,29,-54,429*[fluorescence artefact?],+,15,-8,u
O=C(CN1CCCC(O)C1)N1c2ccccc2C=Cc2ccccc21 (configuration not stated),x,x,x,i,x,x,x
Cc1c(OCc2ccc(C(=O)O)o2)ccc2c3c(c(=O)oc12)CCC3,47,40,49,x,-28,8,x
CCC(O)(CC)C12CC3CC(CC(C3)C1)C2,x,x,x,i,x,x,x
CSc1nc(-c2ccccc2O)nc(-c2ccccc2O)n1,1,-5,114,+,-11,32,i
CCOC(=O)CSc1ncnc2c1cnn2-c1ccc(Cl)cc1,6,5,135,i,12,6,x
CCOP(=O)(OCC)C(Nc1ccc(Br)cc1)c1cc(Br)ccc1O (configuration not stated),x,x,x,i,x,x,x
Cc1ccc2oc(-c3ccccc3)nc2c1,-8,-4,98,x,x,x,x
Cc1ccc(C)c(N2CCN(C(=O)CCCn3c(=S)[nH]c4cc5c(cc4c3=O)OCO5)CC2)c1,10,-1,132,+,-23,-4,63
CCCCCOC(=O)C1=C(C)N(C)C(=O)NC1c1ccccc1Cl (configuration not stated),x,x,x,i,x,x,x
